We go through eleven compounds from ChEMBL document CHEMBL3870305, “Synthesis, biological evaluation and molecular modeling studies of imidazo[1,2-a]pyridines derivatives as protein kinase inhibitors” (Eur J Med Chem, 2016).

Activity calls are given as the source filed them. No cut-off for these calls is given here.

Test [1] addresses Casein kinase I delta/epsilon (Sus scrofa). Briefly: Inhibition of CK1 delta/epsilon (unknown origin).
The target in test [2] is DYRK1A (Rattus norvegicus). Briefly: Inhibition of DYRK1A (unknown origin).
Test [3] addresses CLK1 (Mus musculus). In words: Inhibition of CLK1 (unknown origin).
The target of test [4] is Glycogen synthase kinase-3 alpha/beta (Sus scrofa). In words: Inhibition of GSK-3 alpha/beta (unknown origin).
In test [5] the target is CDK9/cyclin T1 (Homo sapiens) (UniProt O60563+P50750). In words: Inhibition of full length recombinant human CDK9/CyclinT expressed in baculovirus infected Sf9 insect cells at 10 uM using YSPTSPSYSPTSPSYSPTSPSKKKK as substrate in presence of gamma[33P]ATP.
In test [6] the target is Cyclin-dependent kinase 1/cyclin B1 (Homo sapiens) (UniProt P06493+P14635). In words: Inhibition of full length recombinant human CDK1/CyclinB1 expressed in baculovirus infected Sf9 insect cells at 10 uM using histone H1 as substrate in presence of gamma[33P]ATP. The essentials: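 Buffer G (40 mM Tris pH 7.5, 20 mM MgCl2, 0.1 mg/ml BSA) with 0.8 µg/µl histone H1 and 15 µM [γ-33P]ATP. Compound tested at 10 µM; activity as % of the no-inhibitor control; n = 2, mean ± range.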

Test [7] concerns CLK1 (Mus musculus). Briefly: Inhibition of CLK1 (unknown origin) at 10 uM in presence of gamma[33P]ATP relative to control.
The target in test [8] is CDK2/Cyclin A2 (Homo sapiens) (UniProt P24941+P20248). In words: Inhibition of full length human CDK2/CyclinA at 10 uM using histone H1 as substrate in presence of gamma[33P]ATP. The test is classed as protein-complex assay.
For test [9], the target named is Dual specificity protein kinase CLK1 (Mus musculus) (UniProt P22518). Briefly: Competitive inhibition of full length recombinant mouse CLK1 expressed in bacteria using GRSRSRSRSRSR peptide as substrate in presence of varying levels of ATP by double-reciprocal method.
The test system of test [10] is DYRK1A (Rattus norvegicus). In words: Inhibition of DYRK1A (unknown origin) at 10 uM in presence of gamma[33P]ATP relative to control.
For test [11], the target named is Cyclin-dependent kinase 5/CDK5 activator 1 (Homo sapiens) (UniProt Q00535+Q15078). In words: Inhibition of full length recombinant human CDK5/p25 expressed in bacteria at 10 uM using histone H1 as substrate in presence of gamma[33P]ATP. The essentials:
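Buffer B (25 mM MOPS pH 7, β-glycerophosphate, p-nitrophenyl-phosphate, EGTA, 15 mM MgCl2, DTT, orthovanadate) with 0.8 µg/µl histone H1 and 15 µM [γ-33P]ATP. Compound tested at 10 µM; activity as % of the no-inhibitor control; n = 2, mean ± range.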

Chain of Cyclin-dependent kinase 5/CDK5 activator 1 (Homo sapiens) (Q00535 whole entry): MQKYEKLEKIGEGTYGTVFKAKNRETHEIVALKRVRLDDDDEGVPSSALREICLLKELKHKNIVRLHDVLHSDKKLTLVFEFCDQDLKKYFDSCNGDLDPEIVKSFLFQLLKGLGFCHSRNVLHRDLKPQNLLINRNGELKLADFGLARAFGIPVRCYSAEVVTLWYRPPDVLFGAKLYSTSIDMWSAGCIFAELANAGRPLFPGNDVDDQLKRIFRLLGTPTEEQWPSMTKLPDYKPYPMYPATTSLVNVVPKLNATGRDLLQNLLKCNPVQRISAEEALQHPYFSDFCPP
Chain of Cyclin-dependent kinase 5/CDK5 activator 1 (Homo sapiens) (Q15078 99-307 partner limits assumed): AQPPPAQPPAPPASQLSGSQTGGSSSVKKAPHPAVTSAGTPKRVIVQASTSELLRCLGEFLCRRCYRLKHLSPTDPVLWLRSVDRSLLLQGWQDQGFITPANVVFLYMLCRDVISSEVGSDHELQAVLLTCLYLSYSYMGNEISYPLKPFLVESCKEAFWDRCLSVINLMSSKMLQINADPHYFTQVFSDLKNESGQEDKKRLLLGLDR
Chain of Cyclin-dependent kinase 1/cyclin B1 (Homo sapiens) (P06493 whole entry, looked up): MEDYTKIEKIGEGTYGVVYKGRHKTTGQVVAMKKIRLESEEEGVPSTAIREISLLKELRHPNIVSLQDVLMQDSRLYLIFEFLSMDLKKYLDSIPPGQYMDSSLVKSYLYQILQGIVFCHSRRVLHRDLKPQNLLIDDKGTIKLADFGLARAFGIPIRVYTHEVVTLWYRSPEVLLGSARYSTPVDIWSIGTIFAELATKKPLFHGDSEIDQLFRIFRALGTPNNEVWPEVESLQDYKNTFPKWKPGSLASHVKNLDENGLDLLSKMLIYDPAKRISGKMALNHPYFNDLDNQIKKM
Chain of Cyclin-dependent kinase 1/cyclin B1 (Homo sapiens) (P14635 whole entry, looked up): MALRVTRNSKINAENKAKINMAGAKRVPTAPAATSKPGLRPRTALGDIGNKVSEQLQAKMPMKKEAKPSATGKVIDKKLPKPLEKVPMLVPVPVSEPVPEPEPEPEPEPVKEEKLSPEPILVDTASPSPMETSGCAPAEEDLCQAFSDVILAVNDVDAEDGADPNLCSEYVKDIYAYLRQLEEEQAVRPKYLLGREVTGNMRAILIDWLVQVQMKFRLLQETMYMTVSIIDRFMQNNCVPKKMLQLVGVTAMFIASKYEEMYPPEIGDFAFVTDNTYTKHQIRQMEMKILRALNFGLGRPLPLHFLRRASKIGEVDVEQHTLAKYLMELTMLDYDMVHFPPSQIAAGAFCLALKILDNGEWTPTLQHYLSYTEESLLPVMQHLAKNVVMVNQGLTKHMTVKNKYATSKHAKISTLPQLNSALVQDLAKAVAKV
Chain of Dual specificity protein kinase CLK1 (Mus musculus) (P22518 whole entry, looked up): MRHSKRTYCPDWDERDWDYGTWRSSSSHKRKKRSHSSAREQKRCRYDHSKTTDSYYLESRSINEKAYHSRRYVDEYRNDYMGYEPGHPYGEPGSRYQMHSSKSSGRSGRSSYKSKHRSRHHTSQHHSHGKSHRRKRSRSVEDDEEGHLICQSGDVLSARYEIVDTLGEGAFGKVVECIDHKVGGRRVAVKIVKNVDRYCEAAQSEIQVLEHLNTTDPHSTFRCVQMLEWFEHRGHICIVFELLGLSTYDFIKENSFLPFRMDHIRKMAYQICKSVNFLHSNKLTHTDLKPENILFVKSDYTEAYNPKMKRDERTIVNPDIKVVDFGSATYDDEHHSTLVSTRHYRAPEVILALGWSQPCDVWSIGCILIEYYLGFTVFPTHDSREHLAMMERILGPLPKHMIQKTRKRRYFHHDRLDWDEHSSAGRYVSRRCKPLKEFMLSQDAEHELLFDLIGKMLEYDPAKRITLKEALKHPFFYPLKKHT

Take `NC(=O)c1cc(-c2cn3cc(N)ccc3n2)ccc1O`: the IC50 (in [1]; in [2]; on CLK1 (Mus musculus) [3]; in [4]) was over 10 µM in each case.

As to `NC(=O)c1cc(-c2cn3cc(Br)ccc3n2)ccc1O`, the IC50 in test [1] was over 10 µM; in [2], 2.6 µM; against CLK1 (Mus musculus) [3], 0.7 µM; in test [4] it was over 10 µM. The inhibition entry in [5], in test [6], in test [8], in [9] and in [11] was “Active” each time. For the same compound, the inhibition (in the test on CLK1 (Mus musculus) [7]; in test [10]) was over 50% in each case.

For the compound `NC(=O)c1cc(-c2cn3cc(F)ccc3n2)ccc1O`, the IC50 in test [1] was over 10 µM; in test [2], 4.7 µM; against CLK1 (Mus musculus) [3] it was 1.4 µM; in test [4], over 10 µM. In addition, the inhibition (in the test with CLK1 (Mus musculus) [7]; in [10]) was over 50% throughout.

Consider `NC(=O)c1cc(-c2cn3cc(Cl)ccc3n2)ccc1O`, for which the inhibition result in [5], in [6], in test [8] and in test [11] was “Active” each time.

Consider `COc1cccc(-c2cn3cc(Cl)ccc3n2)c1`, for which the IC50 (in test [1]; in test [2]; on CLK1 (Mus musculus) [3]; in test [4]) was over 10 µM each time.

For `Oc1ccc(-c2cn3cc(Cl)ccc3n2)cc1`, the concentration for half-maximal inhibition (IC50) (in [1]; in test [2]; at CLK1 (Mus musculus) [3]; in test [4]) was over 10 µM in each case.

In the case of `COc1cc(OC)cc(-c2cn3cc(Cl)ccc3n2)c1`, the IC50 (in test [1]; in test [2]; against CLK1 (Mus musculus) [3]; in test [4]) was over 10 µM throughout.

Take `COc1cc(-c2cn3cc(Cl)ccc3n2)cc(OC)c1OC`: the half-inhibitory concentration (IC50) (in [1]; in test [2]; at CLK1 (Mus musculus) [3]; in [4]) was over 10 µM in each case.

Regarding `NC(=O)c1cc(-c2cn3cc(-c4ccc([N+](=O)[O-])cc4)ccc3n2)ccc1O`, the IC50 (in test [1]; in test [2]; on CLK1 (Mus musculus) [3]; in test [4]) was over 10 µM throughout.

Regarding `NC(=O)c1cc(-c2cn3cc(O)ccc3n2)ccc1O`, the inhibition result in test [5], in test [6], in test [8] and in test [11] was “Active” each time.

Regarding `NC(=O)c1cc(-c2cn3ccccc3n2)ccc1O`, the IC50 is over 10 µM in [1], 4 µM in [2], 1 µM at CLK1 (Mus musculus) [3] and over 10 µM in test [4]. Besides, the inhibition (in the test on CLK1 (Mus musculus) [7]; in test [10]) was over 50% throughout.
